The EternaBench riboswitch data

Tested on: MS2 coat protein
Experiment: apparent Kd, MS2 coat protein; higher = weaker binding; RNA-MaP array; FMN 200 µM where present
Method in brief: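 Stalled E. coli RNA polymerase transcribed each design on Illumina sequencing-chip clusters. The clusters were titrated with SNAP-549-labelled MS2 coat protein, starting at 0.7 or 1.5 nM and doubling up to 3 µM, first without ligand and then with constant ligand, in 100 mM Tris-HCl pH 7.5, 80 mM KCl, 4 mM MgCl2, BSA, DTT, yeast tRNA and Tween-20. Green signal was normalised to red-channel RNA signal and to the control-cluster median Fmax. The apparent Kd is the median of filtered binding-curve fits made for each cluster.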

[1] = designed as: OFF switch for flavin mononucleotide, no ligand
[2] = ligand present: flavin mononucleotide, designed as: OFF switch for flavin mononucleotide
[3] = designed as: ON switch for flavin mononucleotide, no ligand
[4] = ligand present: flavin mononucleotide, designed as: ON switch for flavin mononucleotide

| Sequence | apparent Kd [1] | apparent Kd [2] | apparent Kd [3] | apparent Kd [4] |
| --- | --- | --- | --- | --- |
| GUGGCUAGUGCAGGAUAUUAGCGCGUGUAGUGUUGAGAAGGGCACAUGAGGAUCACCCAUGUGAUCAAUCACUGUUAAGGUCGC | 12.7 nM | 25.3 nM | – | – |
| CUUUGAUGAGGAUAUCGAGGUUAGUACAUGAGGAUCACCCAUGUUAUCCAGGUGUCGGUUCGAGAAGGUAUUGGAC | 16.7 nM | 18.5 nM | – | – |
| CAUUAAUUAAUUAUAGUAUUUAUACAGGAUAUGUAACAUGAGGAUCACCCAUGUAUACAUGGGAAACAGAAGGGUAUUUAUAGA | 32 nM | 28.8 nM | – | – |
| CUUUUGUGAGGAUAUCAGUAGUAAAUAAAUAAUAUUACUACUGAGAAGGCACAUGAGGAUCACCCAUGUUCCUC | 42.6 nM | 253 nM | – | – |
| GGGUACAUCGGAGGAUAUCAUGUAAAUACAUGAGGAUCACCCAUGUCGAUGGAGACAUCGGAGAUUGAGAAGGUCGAUGUACCG | – | – | 197 nM | 9.52 nM |
| UAUUUAUAAUAUUUUAACAUGAGGAUCACCCAUGUCGCUAGACAGGAUAUAUUUUAUUUUUUUAAGUAGAAGGGUCAUAUAUUU | – | – | 84 nM | 103 nM |
| UAUCAUUACACGAAGGAUAUCGAUAAUUGAACAUGAGGAUCACCCAUGUGAUAUAUUUUACAGUUCGAGAAGGUCGAGGGUGAAG | – | – | 35.6 nM | 18 nM |
| GUAAGCUCGUGAGGAUAUACAACACUGCUUCGGCAGUGUAUUAAGAUCACAUGAGGAUCACCCAUGUAGAAGGCACGAGCUGAU | 13.8 nM | 245 nM | – | – |
| AGGCGAGUAGGAUAUGCGUUUUUACGGGAAAGCUGGAUGGUACAUGAGGAUCACCCAUGUAGAAGGGCUCUGAA | 23.4 nM | 21.8 nM | – | – |
| CGUGAAGGCUGGCCGAUAUAGUCGAGAAGGGUCCACAUGAGGAUCACCCAUGUGAGCCUUGGUGGACAGGAUAUCGAUGGCCGU | 46.7 nM | 15.2 nM | – | – |
| CGAUAUACGAUGGACGGAAACGUACAUGAGGAUCACCCAUGUAGAAGGCGAUCCGCAACGCGGAUUGAGGAUAUAUACCACACA | 23.8 nM | 23.3 nM | – | – |
| GCCUCACAUGAGGAUCACCCAUGUCAGGAUAUAGGAGACGGUAGCUUUGCUGCCUUCGCUAGAAGGGACUGGCU | 33.5 nM | 55.4 nM | – | – |
| GGAUAGGACAGAGGAUAUACGUGCUAGAGAUACUAGCAAAAUUUCGUCACAUGAGGAUCACCCAUGUAGAAGGCUGUCCUAUCG | 5.02 nM | 7.65 nM | – | – |
| AGAAACUACGAGAAGGACAUAUGGUACUUCAGUUACAUGAGGAUCACCCAUGUAGGAUAUCGUAGUUUCAGGAUCGUGAGAUCA | 22 nM | 169 nM | – | – |
| AUUUGACAUGAGGAUCACCCAUGUGAGGAUAUCGUUAUUUACUUUGUUUAUAGUAUCUCGAGAAGGCACAUUUG | 63.3 nM | 220 nM | – | – |
| UGGCACCGAGGAUAUACAUGAGGAUCACCCAUGUUCGGAAAGCAUACGGUGGCUUGCUGUAGAAGGCGGGCCAC | 16.2 nM | 13 nM | – | – |
| CUUCAGUCAGGAUAUGUUAAUCUCGCCACUCCGCGAACCGGACAGAAGGGACAUGAGGAUCACCCAUGUUAAAC | 30.4 nM | 19.5 nM | – | – |
| GCUGAUGCAGGAUAUAUAUGAAGCGUUCGAAUAGAAUGCGAACAUGAGGAUCACCCAUGUAGAAGGGCAUUGGC | 14.6 nM | 20.1 nM | – | – |
| ACGACUGUCAUAGGAUAUGGUUACAUGAGGAUCACCCAUGUCAAGGGUCUAACUAAGUAUAGCUACUAGAAGGAUGAUAGUCGA | 143 nM | 116 nM | – | – |
| GGGUACAUCGGAGGAUAUCAUGUAAAUACAUGAGGAUCACCCAUGUCGAUGGAGACAUCGGAGAUGGAGAAGGCCGAUGUACCG | – | – | 538 nM | 102 nM |
| GCACGAGACUAAGGAUAUGGAGUGUCAACAUAAAACAUGAGGAUCACCCAUGUAAAGAGUACGAUUCAGAAGGUAGAGACGUGC | – | – | 41 nM | 23.6 nM |
| AGAUCCUGAGUCAGGAUAUAGAGGCGGUAGCCUGGCUAGAAGGGACAUGAGGAUCACCCAUGUGGGUUCUUGCC | 12.5 nM | 17.4 nM | – | – |
| UGUUGUAUUACAGGAUAUCUAUUAUUUUUAUGUAGAGAAGGGUAUUCACAUGAGGAUCACCCAUGUAUAUACGAGGAAGUUGUG | – | – | 44.1 nM | 45.5 nM |
